The results in this text go back to ChEMBL document CHEMBL1143943, “Synthesis of naphtho[2,3-a]phenoxazinium chlorides: structure-activity relationships of these heterocycles and benzo[a]phenoxazinium chlorides as new antimicrobials” (2008).

Converted amounts (≈) assume the structure as drawn. Structures can show the parent of a compound that is named as a salt.

The subject of one test is Saccharomyces cerevisiae. Put plainly: Antifungal activity against Saccharomyces cerevisiae W303-1B after 48 hrs by broth microdilution assay. The test is classed as functional. In short, it runs like this: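 NCCLS M27-A broth microdilution; S. cerevisiae W303-1B ([…], ade2, his3, leu2, trp1, ura3) at 0.5 · 10³ cells/mL initial density in RPMI 1640 with 0.165 M MOPS, pH 7.0, plus required amino acids; 30 °C. DMSO stocks diluted into medium. MIC read visually at 48 h as lowest concentration giving no detectable growth; triplicates, two independent experiments.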
On the technique in general: Dilution methods test growth across graded concentrations, often in twofold steps.
Usually MIC stands for the lowest concentration found to suppress growth. As to `CC/N=c1/cc2oc3cc(NCCC(=O)OC)c4ccccc4c3nc-2cc1C`, inhibition of growth (MIC) required 15 µM (≈ 5.84 µg/mL).
In turn, `CC/N=c1/cc2oc3cc(NCCCN)c4ccccc4c3nc-2cc1C` yielded a minimum inhibitory concentration (MIC) of 30 µM (≈ 10.8 µg/mL).
Turning to `CC/N=c1/cc2oc3cc(NCCN)c4ccccc4c3nc-2cc1C`, 120 µM (≈ 41.6 µg/mL) was the least that counted as inhibitory (MIC).
`C[N+](C)=c1ccc2nc3c(cc(N)c4ccccc43)oc-2c1` registered an MIC greater than 120 µM.
Take `CC/N=c1/cc2oc3cc(NCCCO)c4ccccc4c3nc-2cc1C`: the minimal inhibitory concentration (MIC) is 60 µM (≈ 21.7 µg/mL).
In turn, `CC/N=c1/cc2oc3cc(NCCO)c4ccccc4c3nc-2cc1C` gave an MIC of 30 µM (≈ 10.4 µg/mL).
The same measure, in the same setting: then `C[N+](C)=c1ccc2nc3c(cc(Nc4ccccc4)c4ccccc43)oc-2c1`, with greater than 120 µM.
Consider `CC/N=c1/cc2oc3cc(NCCC(=O)NCC(=O)OC)c4ccccc4c3nc-2cc1C`, for which 120 µM (≈ 53.6 µg/mL) was the least that counted as inhibitory (MIC).
`C[N+](C)=c1ccc2nc3c(cc(NCCC(=O)O)c4ccccc43)oc-2c1` yielded an MIC greater than 120 µM.
On to `CC/N=c1/cc2oc3cc(Nc4ccccc4)c4ccccc4c3nc-2cc1C`, for which the MIC is greater than 120 µM.
`CC/N=c1/cc2oc3cc(NCCCN)c4cc5ccccc5cc4c3nc-2cc1C` displayed a minimum inhibitory concentration (MIC) of 60 µM (≈ 24.6 µg/mL).
`CC/N=c1/cc2oc3cc(NCCCC(=O)O)c4ccccc4c3nc-2cc1C` registered an MIC of 120 µM (≈ 46.7 µg/mL).
On the same count and under the same terms, then `CC/N=c1/cc2oc3cc(NCCNC(=O)C(NC(=O)OC(C)(C)C)C(C)C)c4ccccc4c3nc-2cc1C` (stereo unspecified), with 15 µM (≈ 8.19 µg/mL).
In turn, `CC[N+](CC)=c1ccc2nc3c(cc(NCCC(=O)OC)c4ccccc43)oc-2c1` registered a minimal inhibitory concentration (MIC) of 15 µM.
Still for that read-out and setting: in the case of `CC/N=c1/cc2oc3cc(NCCC(=O)NC(C)C(=O)OC)c4ccccc4c3nc-2cc1C` (stereo unspecified) it was 30 µM (≈ 13.8 µg/mL); in that of `CC/N=c1/cc2oc3cc(NC(=O)C(NC(=O)OC(C)(C)C)C(C)C)c4ccccc4c3nc-2cc1C` (stereo unspecified), 60 µM (≈ 30.2 µg/mL); in that of `COC(=O)CCNc1cc2oc3cc(=[N+](C)C)ccc-3nc2c2ccccc12`, greater than 120 µM.
With `CC/N=c1/cc2oc3cc(NCCCOC(=O)C(NC(=O)OC(C)(C)C)C(C)C)c4ccccc4c3nc-2cc1C` (stereo unspecified), the MIC is greater than 120 µM.
Same read-out and setting: then `CC/N=c1/cc2oc3cc(NCCOC(=O)C(NC(=O)OC(C)(C)C)C(C)C)c4ccccc4c3nc-2cc1C` (stereo unspecified), with 15 µM (≈ 8.2 µg/mL).
On the same count and under the same terms, in the case of `CC/N=c1/cc2oc3cc(NCCCCl)c4ccccc4c3nc-2cc1C` it was 3.75 µM (≈ 1.42 µg/mL); in that of `CC/N=c1/cc2oc3cc(NCCCC(=O)OCC)c4ccccc4c3nc-2cc1C`, 7.5 µM (≈ 3.13 µg/mL); in that of `CCCCCC/N=c1\ccc2nc3c(cc(Nc4ccccc4)c4ccccc43)oc-2c1`, greater than 120 µM.
`CC[N+](CC)=c1ccc2nc3c(cc(NCCC(=O)O)c4ccccc43)oc-2c1` registered a minimal inhibitory concentration (MIC) of 120 µM.
Consider `CC/N=c1/cc2oc3cc(NCCC(=O)O)c4ccccc4c3nc-2cc1C`, for which the minimum inhibitory concentration (MIC) is 15 µM (≈ 5.63 µg/mL).
For the compound `CC/N=c1/cc2oc3cc(N)c4cc5ccccc5cc4c3nc-2cc1C`, the lowest concentration to inhibit growth (MIC) was 30 µM (≈ 10.6 µg/mL).
Consider `CCCNc1cc2oc3c/c(=N/CC)c(C)cc-3nc2c2cc3ccccc3cc12`, for which the minimal inhibitory concentration (MIC) amounted to 15 µM (≈ 5.93 µg/mL).
For the compound `CC[N+](CC)=c1ccc2nc3c(cc(NCCCO)c4ccccc43)oc-2c1`, the MIC stood at 120 µM.
`CCOC(=O)CCNc1cc2oc3cc(=[N+](C)C)ccc-3nc2c2ccccc12` came in with an MIC of 15 µM.
The compound `CC/N=c1/cc2oc3cc(NCCCC(=O)OCC)c4cc5ccccc5cc4c3nc-2cc1C` came in with an MIC of 15 µM (≈ 7.01 µg/mL).
`CC/N=c1/cc2oc3cc(N)c4ccccc4c3nc-2cc1C` had an MIC of 15 µM (≈ 4.55 µg/mL).
`CC/N=c1/cc2oc3cc(NCCC(=O)OCC)c4ccccc4c3nc-2cc1C` had an MIC of 15 µM (≈ 6.05 µg/mL).
The compound `C[N+](C)=c1ccc2nc3c(cc(NCCCO)c4ccccc43)oc-2c1` returned a minimum inhibitory concentration (MIC) of 120 µM.
On the same count and under the same terms, then `CC[N+](CC)=c1ccc2nc3c(cc(N)c4ccccc43)oc-2c1` [NILE BLUE HYDROCHLORIDE], with 60 µM; and `CC/N=c1/cc2oc3cc(NCCC(=O)NC(C(=O)OC)C(C)C)c4ccccc4c3nc-2cc1C` (stereo unspecified), with 30 µM (≈ 14.7 µg/mL).
On the same count and under the same terms, in the case of `CC/N=c1/cc2oc3cc(NCCC(=O)NC(CCC(=O)OC)C(=O)OC)c4ccccc4c3nc-2cc1C` (stereo unspecified) it was 120 µM (≈ 63.9 µg/mL).
Compound `CC/N=c1/cc2oc3cc(NCCCC(=O)NC(C(=O)OC)C(C)C)c4ccccc4c3nc-2cc1C` (stereo unspecified) came in with a minimal inhibitory concentration (MIC) of 60 µM (≈ 30.2 µg/mL).
Still for that read-out and setting: then `CC/N=c1/cc2oc3cc(NCCCCl)c4cc5ccccc5cc4c3nc-2cc1C`, with 15 µM (≈ 6.45 µg/mL); and `CC/N=c1/cc2oc3cc(NCCC(=O)NC(Cc4ccccc4)C(=O)OC)c4ccccc4c3nc-2cc1C` (stereo unspecified), with 15 µM (≈ 8.05 µg/mL); and `CC/N=c1/cc2oc3cc(NCCCO)c4cc5ccccc5cc4c3nc-2cc1C`, with 15 µM (≈ 6.17 µg/mL).
Take `CC/N=c1/cc2oc3cc(NCCC(=O)NCCCCC(NC(C)=O)C(=O)OC)c4ccccc4c3nc-2cc1C` (stereo unspecified): it took 120 µM (≈ 67.2 µg/mL) to inhibit growth (MIC).

The test system of a further test is Saccharomyces cerevisiae. Put plainly: Antifungal activity against Saccharomyces cerevisiae W303-1B at 0.5*10^4 initial cell density after 48 hrs by broth microdilution assay. It counts as functional. In short, it runs like this:
(§1)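 Same yeast microdilution protocol (W303-1B, RPMI 1640/0.165 M MOPS pH 7.0 with required amino acids, 30 °C, DMSO stocks diluted into medium), but initial inoculum raised in 10-fold steps within 0.5 · 10³–0.5 · 10⁶ cells/mL. MIC taken visually after 48 h as lowest concentration with no detectable growth; triplicates, two independent experiments.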
As for `CC/N=c1/cc2oc3cc(NCCCCl)c4ccccc4c3nc-2cc1C`, the minimum inhibitory concentration (MIC) came to 7.5 µM (≈ 2.85 µg/mL).
`CC/N=c1/cc2oc3cc(NCCCC(=O)OCC)c4ccccc4c3nc-2cc1C`: 7.5 µM (≈ 3.13 µg/mL) was the least that counted as inhibitory (MIC).

A further test relates to Saccharomyces cerevisiae. The test can be described thus: Antifungal activity against Saccharomyces cerevisiae W303-1B at 0.5*10^5 initial cell density after 48 hrs by broth microdilution assay. The test is classed as functional. In short, it runs like this:
as §1
In the case of `CC/N=c1/cc2oc3cc(NCCCCl)c4ccccc4c3nc-2cc1C`, the lowest concentration to inhibit growth (MIC) was 7.5 µM (≈ 2.85 µg/mL).
As to `CC/N=c1/cc2oc3cc(NCCCC(=O)OCC)c4ccccc4c3nc-2cc1C`, the minimum inhibitory concentration (MIC) turned out to be 7.5 µM (≈ 3.13 µg/mL).

The test system of the next test is Saccharomyces cerevisiae. Put plainly: Antifungal activity against Saccharomyces cerevisiae W303-1B at 0.5*10^6 initial cell density after 48 hrs by broth microdilution assay. The test is classed as functional. In short, it runs like this:
as §1
Turning to `CC/N=c1/cc2oc3cc(NCCCCl)c4ccccc4c3nc-2cc1C`, the MIC was 15 µM (≈ 5.7 µg/mL).
Compound `CC/N=c1/cc2oc3cc(NCCCC(=O)OCC)c4ccccc4c3nc-2cc1C` displayed a minimal inhibitory concentration (MIC) of 30 µM (≈ 12.5 µg/mL).
